# Laboratory results as given in ChEMBL document CHEMBL1134575, “Synthesis, molecular modeling, and structure-activity relationship of benzophenone-based CAAX-peptidomimetic farnesyltransferase inhibitors” (J Med Chem, 2001).
# Target: T1, Farnesyltransferase (Saccharomyces cerevisiae S288c, UniProt P22007+P29703)
# T1 sequence (P29703 whole entry): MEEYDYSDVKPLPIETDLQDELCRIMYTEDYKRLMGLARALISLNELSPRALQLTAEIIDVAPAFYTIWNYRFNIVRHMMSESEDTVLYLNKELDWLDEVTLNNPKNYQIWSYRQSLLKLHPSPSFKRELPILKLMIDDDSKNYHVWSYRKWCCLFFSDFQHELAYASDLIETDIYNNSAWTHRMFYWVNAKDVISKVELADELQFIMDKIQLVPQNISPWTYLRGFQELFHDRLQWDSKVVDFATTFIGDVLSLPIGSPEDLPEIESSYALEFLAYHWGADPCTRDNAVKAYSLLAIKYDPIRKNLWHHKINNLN
# T1 sequence (P22007 whole entry): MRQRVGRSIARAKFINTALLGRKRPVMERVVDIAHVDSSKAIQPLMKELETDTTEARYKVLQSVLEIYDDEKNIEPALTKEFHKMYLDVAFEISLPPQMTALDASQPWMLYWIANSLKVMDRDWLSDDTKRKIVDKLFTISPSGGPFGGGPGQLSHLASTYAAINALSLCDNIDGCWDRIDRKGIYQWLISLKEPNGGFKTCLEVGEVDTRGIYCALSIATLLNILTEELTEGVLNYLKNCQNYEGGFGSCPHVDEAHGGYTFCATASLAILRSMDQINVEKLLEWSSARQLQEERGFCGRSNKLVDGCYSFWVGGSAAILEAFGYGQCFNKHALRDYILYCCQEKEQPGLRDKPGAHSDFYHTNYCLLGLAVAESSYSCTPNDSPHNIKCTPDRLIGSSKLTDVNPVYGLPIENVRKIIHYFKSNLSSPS
# Experiment: Inhibitory activity against farnesyltransferase.
# Assay type: protein-complex assay
# Settings: not given
# How it was run: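 Yeast FTase, GST fused at the N-terminus of the β-subunit, expressed in E. coli DH5α and purified on glutathione-agarose. Buffer: 50 mM Tris/HCl pH 7.4, 5 mM MgCl2, 10 μM ZnCl2, 5 mM DTT. Substrates: 7 μM dansyl-GCVLS, 20 μM FPP. Inhibitor in 1% DMSO. IC50 from initial velocities at four or five concentrations, three independent runs, mean ± SD.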
row,Structure (SMILES),IC50
1,Cc1cccc(CC(=O)Nc2ccc(NC(=O)[C@@H](N)CS)cc2C(=O)c2ccccc2)c1,540 nM
2,N[C@@H](CS)C(=O)Nc1ccc(NC(=O)CCC(=O)O)c(C(=O)c2ccccc2)c1,700 nM
3,N[C@@H](CS)C(=O)Nc1ccc(NC(=O)Cc2cccc(Cl)c2Cl)c(C(=O)c2ccccc2)c1,420 nM
4,N[C@@H](CS)C(=O)Nc1ccc(NC(=O)c2cccc3ccccc23)c(C(=O)c2ccccc2)c1,4600 nM
5,N[C@@H](CS)C(=O)Nc1ccc(NC(=O)Cc2ccc(C(F)(F)F)cc2)c(C(=O)c2ccccc2)c1,725 nM
6,CC(=O)Nc1ccc(NC(=O)[C@@H](N)CS)cc1C(=O)c1ccccc1,7600 nM
7,N[C@@H](CS)C(=O)Nc1ccc(NC(=O)C(=O)c2ccccc2)c(C(=O)c2ccccc2)c1,1420 nM
8,N[C@@H](CS)C(=O)Nc1ccc(NC(=O)CCc2ccccc2)c(C(=O)c2ccccc2)c1,1290 nM
9,N[C@@H](CS)C(=O)Nc1ccc(NC(=O)Cc2ccccc2)c(C(=O)c2ccccc2)c1,650 nM
10,COC(=O)CCC(=O)Nc1ccc(NC(=O)[C@@H](N)CS)cc1C(=O)c1ccccc1,1800 nM
11,N[C@@H](CS)C(=O)Nc1ccc(NC(=O)Cc2ccc(Cl)c(Cl)c2)c(C(=O)c2ccccc2)c1,480 nM
12,CC(CC(=O)Nc1ccc(NC(=O)[C@@H](N)CS)cc1C(=O)c1ccccc1)CC(C)(C)C (stereo not given in full),8600 nM
13,COC(=O)CCCC(=O)Nc1ccc(NC(=O)[C@@H](N)CS)cc1C(=O)c1ccccc1,2400 nM
14,N[C@@H](CS)C(=O)Nc1ccc(NC(=O)Cc2cc(Cl)ccc2Cl)c(C(=O)c2ccccc2)c1,2400 nM
15,N[C@@H](CS)C(=O)Nc1ccc(NC(=O)c2ccccc2)c(C(=O)c2ccccc2)c1,4780 nM
16,CC(C(=O)Nc1ccc(NC(=O)[C@@H](N)CS)cc1C(=O)c1ccccc1)c1ccccc1 (stereo not given in full),650 nM
17,N[C@@H](CS)C(=O)Nc1ccc(NC(=O)CCCC(=O)O)c(C(=O)c2ccccc2)c1,550 nM
18,N[C@@H](CS)C(=O)Nc1ccc(NC(=O)Cc2cc(Cl)cc(Cl)c2)c(C(=O)c2ccccc2)c1,535 nM
19,N[C@@H](CS)C(=O)Nc1ccc(NC(=O)Cc2ccc3ccccc3c2)c(C(=O)c2ccccc2)c1,460 nM
20,COc1ccc(CC(=O)Nc2ccc(NC(=O)[C@@H](N)CS)cc2C(=O)c2ccccc2)cc1,545 nM

# Compounds with a lower IC50, results first:
row,IC50,Structure (SMILES)
1,400 nM,Cc1ccccc1CC(=O)Nc1ccc(NC(=O)[C@@H](N)CS)cc1C(=O)c1ccccc1
2,380 nM,N[C@@H](CS)C(=O)Nc1ccc(NC(=O)Cc2cccc3ccccc23)c(C(=O)c2ccccc2)c1
3,340 nM,N[C@@H](CS)C(=O)Nc1ccc(NC(=O)Cc2c(Cl)cccc2Cl)c(C(=O)c2ccccc2)c1
4,120 nM,N[C@@H](CS)C(=O)Nc1ccc(NC(=O)Cc2ccc(Cl)cc2Cl)c(C(=O)c2ccccc2)c1
5,115 nM,N[C@@H](CS)C(=O)Nc1ccc(NC(=O)Cc2ccc([N+](=O)[O-])cc2)c(C(=O)c2ccccc2)c1
6,105 nM,N[C@@H](CS)C(=O)Nc1ccc(NC(=O)Cc2ccc(Cl)cc2)c(C(=O)c2ccccc2)c1
7,100 nM,Cc1ccc(CS(=O)(=O)Nc2ccc(NC(=O)[C@@H](N)CS)cc2C(=O)c2ccccc2)cc1
8,85 nM,N[C@@H](CS)C(=O)Nc1ccc(NS(=O)(=O)Cc2ccccc2)c(C(=O)c2ccccc2)c1
9,77 nM,Cc1ccc(CC(=O)Nc2ccc(NC(=O)[C@@H](N)CS)cc2C(=O)c2ccccc2)cc1
10,76 nM,N[C@@H](CS)C(=O)Nc1ccc(NC(=O)Cc2ccc(Br)cc2)c(C(=O)c2ccccc2)c1
11,36 nM,N[C@@H](CS)C(=O)Nc1ccc(NC(=O)C(c2ccccc2)c2ccccc2)c(C(=O)c2ccccc2)c1

# Test system: HL-60
# Experiment: Antiproliferative activity against HL60 cell line
# Assay type: functional
# Settings: Homo sapiens
# How it was run: (§1)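 Suspended human leukaemic lines (K-562, HL-60, THP-1) grown in RPMI 1640 with penicillin/streptomycin and 10% FBS. About 10 000 cells per well in bicarbonate medium without HEPES. Test substances added in serial twofold dilutions (1:2 to 1:1024). Incubation 72 h, 37 °C, 5% CO2, humidified. Cells counted electronically, each count the mean of three. GI50 read where the concentration–response curve crosses 50% of control counts.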
row,GI50,Structure (SMILES)
1,4200 nM,N[C@@H](CS)C(=O)Nc1ccc(NC(=O)Cc2ccc(Br)cc2)c(C(=O)c2ccccc2)c1

# Test system: K562
# Experiment: Antiproliferative activity against K562 cell line
# Assay type: functional
# Settings: Homo sapiens
# How it was run: as §1
row,GI50,Structure (SMILES)
1,7900 nM,N[C@@H](CS)C(=O)Nc1ccc(NC(=O)Cc2ccc(Br)cc2)c(C(=O)c2ccccc2)c1
2,8100 nM,Cc1ccc(CC(=O)Nc2ccc(NC(=O)[C@@H](N)CS)cc2C(=O)c2ccccc2)cc1

# Test system: THP-1
# Experiment: Antiproliferative activity against THP-1 cell line
# Assay type: functional
# Settings: Homo sapiens
# How it was run: as §1
row,GI50,Structure (SMILES)
1,14900 nM,N[C@@H](CS)C(=O)Nc1ccc(NC(=O)Cc2ccc(Br)cc2)c(C(=O)c2ccccc2)c1
